According to PMC3181126 (Journal of medicinal chemistry, 2011):
“And” between values parts separate entries of the source, which are not always exact repeats. Identical values can stand only once.

What was measured:
BxPC3 cells [1] = assay: Competition of compound 16 by σ2 agonists, flow cytometry; type: cell-based, human; details: preloading 45 min at increasing concentrations, then 16 (25 nM) 45 min
BxPC3 cells [2] = assay: Cell viability at increasing seeding density; type: cell-based, human; details: 100 μM, seeding density 1 × 10^5 to 9 × 10^5
[3] = Molar extinction coefficient; type: physicochemical; details: EtOH solutions
How it was run: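 Absorbance spectra (200–600 nm) of test compound in EtOH at 1–100 μM, in 1 cm quartz cuvettes. ε was obtained by fitting Beer's law to absorbance at the excitation wavelength. Measurements were repeated twice.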

[4] = Fluorescence spectroscopy; type: physicochemical; details: for Φ (quantum yield): standard quinine sulfate; for excitation peaks (λexc): approximate values, solvent not stated
How it was run: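 Spectra taken in EtOH, CHCl3 and PBS on free bases (hydrochlorides also in EtOH/PBS), with 10 nm excitation/emission bandpass. Emission scanned 300–700 nm; excitation scanned 250–450 or 300–550 nm by compound. Quantum yield was relative to a quinine sulfate standard (reference value 0.546), with absorbance below 0.2 at 347 nm. Spectra were instrument-corrected and integrated, and a refractive-index correction applied.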

σ2 receptor = molecular target: T1, σ2 receptor (Rattus norvegicus, UniProt Q5U3Y7); assay: σ2 receptor radioligand binding, [3H]DTG with; details: from Ki σ1 (guinea-pig brain) and Ki σ2 (rat liver)
T1 sequence (Q5U3Y7 1-176): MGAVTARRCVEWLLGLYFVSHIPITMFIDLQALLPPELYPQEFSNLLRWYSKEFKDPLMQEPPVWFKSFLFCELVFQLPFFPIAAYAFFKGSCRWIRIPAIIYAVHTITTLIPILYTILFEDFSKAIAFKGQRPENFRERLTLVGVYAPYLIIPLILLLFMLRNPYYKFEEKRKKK

## COc1cccc2c1CCCC2CCCN1CCN(C2CCCCC2)CC1 (stereo not shown) [compound 1, 1-cyclohexyl-4-[3-(5-methoxy-1,2,3,4-tetrahydronaphthalen-1-yl)propyl]piperazine]
BxPC3 cells [1]
  effect on mean fluorescence intensity of 16: decreased the mean fluorescence intensity of 16
BxPC3 cells [2]
  cell death versus cell density: decreased cell death as the density increased

## COc1cccc2c1CCCC2CCCN1CCN(C2CCN(CCCCCCNc3ccc([N+](=O)[O-])c4nonc34)CC2)CC1 (stereo not shown) [compound 7, 6-[4-[4-[3-(5-Methoxy-1,2,3,4-tetrahydronaphthalen-1-yl]propyl]piperazin-1-yl]piperidino]-N-(7-nitro-2,1,3-benzoxadiazol-4-yl)hexanamine]
[3]
  ε (molar extinction coefficient): 14391 L/mol/cm
[4]; CHCl3
  λem: 515 nm
  λexc: 450 nm
  Φ (quantum yield): 0.17
[4]; EtOH, free bases
  λem: 520 nm
  λexc: 476 nm
  Φ (quantum yield): 0.08
[4]; PBS, free bases
  λem: 535 nm
  λexc: 480 nm

## COc1cccc2c1CCCC2CCCN1CCN(C2CCN(CCCCCCNS(=O)(=O)c3cccc4c(N(C)C)cccc34)CC2)CC1 (stereo not shown) [compound 8, 5-Dimethylaonaphthalene-1-sulfonic acid 6-[4-[4-[3-(5-methoxy-1,2,3,4-tetrahydronaphthalen-1-yl)propyl]piperazin-1-yl]piperidino]hexanamide]
[3]
  ε (molar extinction coefficient): 2600 L/mol/cm
[4]; CHCl3
  λem: 490 nm
  λexc: 346 nm
  Φ (quantum yield): 0.32
[4]; EtOH, free bases
  λem: 507 nm
  λexc: 335 nm
  Φ (quantum yield): 0.29
[4]; PBS, free bases
  λem: 510 nm
  λexc: 340 nm
[4]
  excitation peaks (λexc): ~ 335 nm and ~ 450 nm

## O=[N+]([O-])c1ccc(NCCOCCOc2cccc3c2CCCC3CCCN2CCN(C3CCCCC3)CC2)c2nonc12 (stereo not shown) [compound 17, 2-[2-[5-[3-(4-Cyclohexylpiperazin-1-yl)propyl]-5,6,7,8-tetrahydronaphthalen-1-yloxy]ethoxy]-N-(7-nitro-2,1,3-benzoxadiazol-4-yl)ethanamine]
[3]
  ε (molar extinction coefficient): 6544 L/mol/cm
[4]; CHCl3
  λem: 512 nm
  λexc: 450 nm
  Φ (quantum yield): 0.18
[4]; EtOH, free bases
  λem: 520 nm
  λexc: 465 nm
  Φ (quantum yield): 0.04
[4]; PBS, free bases
  λem: 520 nm
  λexc: 460 nm
[4]
  excitation peaks (λexc): ~ 335 nm and ~ 450 nm

## CN(C)c1cccc2c(S(=O)(=O)NCCCCCCOc3cccc4c3CCCC4CCCN3CCN(C4CCCCC4)CC3)cccc12 (stereo not shown) [compound 18, 5-Dimethylaonaphthalene-1-sulfonic acid 6-[5-[3-(4-cyclohexylpiperazin-1-yl)propyl]-5,6,7,8-tetrahydronaphthalen-1-yloxy]hexanamide]
[3]
  ε (molar extinction coefficient): 4000 L/mol/cm
σ2 receptor
  σ2 versus σ1 selectivity: did not show any σ2 versus σ1 selectivity
[4]; CHCl3
  λem: 490 nm
  λexc: 340 nm
  Φ (quantum yield): 0.30
[4]; EtOH, free bases
  λem: 507 nm
  λexc: 335 nm
  Φ (quantum yield): 0.20
[4]; PBS, free bases
  λem: 485 nm
  λexc: 345 nm

## Fc1cccc(F)c1[C@H]1CC[C@@H](N2CCN(C3CCCCC3)CC2)CC1 [compound 20, cis-1-cyclohexyl-4-[4-(2,6-difluorophenyl)cyclohexyl]piperazine]
BxPC3 cells [1]
  effect on mean fluorescence intensity of 16: decreased the mean fluorescence intensity of 16
BxPC3 cells [2]
  cell death versus cell density: decreased cell death as the density increased
